Measurements from ChEMBL document CHEMBL4732180, “Discovery of novel positive allosteric modulators of the α7 nicotinic acetylcholine receptor: Scaffold hopping approach” (Eur J Med Chem, 2021).

Experiments:
[1] = AUC (0 to 5 hrs) in Wistar rat plasma at 3 mg/kg, iv up to 5 hrs by HPLC-MS/MS analysis; assay type: ADME, organism-based; parameters: route intravenous, dose 3 mg/kg, time <=5
[2] = Cmax in Wistar rat brain at 3 mg/kg, po up to 5 hrs by HPLC-MS/MS analysis; assay type: ADME, organism-based; parameters: route oral, dose 3 mg/kg, time <=5
[3] = Intrinsic clearance in rat liver microsome at 1 to […] up to 40 mins; assay type: ADME; settings: liver microsomes, dose 1-2.5 µM, read-out: CLH
[4] = Lipophilicity, logP of compound; assay type: physicochemical; settings: octanol/water
[5] = Tmax in Wistar rat plasma at 3 mg/kg, po up to 5 hrs by HPLC-MS/MS analysis; assay type: ADME, organism-based
[6] = AUC (0 to 5 hrs) in Wistar rat plasma at 3 mg/kg, po up to 5 hrs by HPLC-MS/MS analysis; assay type: ADME, organism-based; parameters: route oral, dose 3 mg/kg, time <=5
[7] = Apparent permeability across apical to basolateral side in vinblastine-treated human Caco2 cells at 10 uM after 180 mins by HPLC or UHPLC-MS/MS analysis; assay type: ADME; settings: Caco-2
Procedure, shortened: (§1)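 Vinblastine-selected Caco-2 (VB-Caco-2) monolayers with high P-gp expression. Compound at 1 or 10 µM, measured apical-to-basolateral and basolateral-to-apical in HBSS with 25 mM HEPES. pH 7.4 on both sides, 37 °C, 120 rpm shaking, up to 180 min with compound-specific duration. Quantified by HPLC or UHPLC-MS/MS; PDR = Papp B-A / Papp A-B.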

[8] = Volume of distribution in Wistar rat plasma at 3 mg/kg, iv up to 5 hrs by HPLC-MS/MS analysis; assay type: ADME, organism-based
[9] = Clearance in Wistar rat plasma at 3 mg/kg, iv up to 5 hrs by HPLC-MS/MS analysis; assay type: ADME, organism-based
[10] = Tmax in Wistar rat brain at 3 mg/kg, po up to 5 hrs by HPLC-MS/MS analysis; assay type: ADME, organism-based
[11] = Half life in Wistar rat plasma at 3 mg/kg, iv up to 5 hrs by HPLC-MS/MS analysis; assay type: ADME, organism-based
[12] = Cmax in Wistar rat plasma at 3 mg/kg, po up to 5 hrs by HPLC-MS/MS analysis; assay type: ADME, organism-based; parameters: route oral, dose 3 mg/kg, time <=5
[13] = Intrinsic clearance in mouse liver microsome at 1 to […] up to 40 mins; assay type: ADME; settings: liver microsomes, dose 1-2.5 µM, read-out: CLH
[14] = AUC (0 to 5 hrs) in Wistar rat brain at 3 mg/kg, po up to 5 hrs by HPLC-MS/MS analysis; assay type: ADME, organism-based; parameters: route oral, dose 3 mg/kg, time <=5
[15] = Intrinsic clearance in human liver microsome at 1 to […] up to 40 mins; assay type: ADME; settings: liver microsomes, dose 1-2.5 µM, read-out: CLH
[16] = Apparent permeability across apical to basolateral side in vinblastine-treated human Caco2 cells at 1 uM after 180 mins by HPLC or UHPLC-MS/MS analysis; assay type: ADME; settings: Caco-2; procedure, shortened: as §1

SMILES | AUC(0-t) [1] [ng·h/mL] | Cmax [2] [ng/mL] | microsomal CLint at […] [3] [µL/min/mg] | logP [4] | Tmax [5] [h] | AUC(0-t) [6] [ng·h/mL] | Papp A→B at 3 h, 10 µM [7] [×10⁻⁶ cm/s] | Vd [8] [L/kg] | clearance [9] [mL/min/kg] | Tmax [10] [h] | half-life [11] [h] | Cmax [12] [ng/mL] | microsomal CLint at […] [13] [µL/min/mg] | AUC(0-t) [14] [ng·h/mL] | microsomal CLint at […] [15] [µL/min/mg] | Papp A→B at 3 h, 1 µM [16] [×10⁻⁶ cm/s]
NS(=O)(=O)c1ccc(-c2cc(C(=O)N3CC4CC4C3)nn2-c2ccc(Cl)cc2)cc1 (stereo not given) | 3490 | 36.8 | 10 | 3.1 | 2 | 134 | 18 | 1.17 | 14.1 | 2 | 0.97 | 31.6 | 5 | 158 | 4 | –
CCC(=O)c1cc(-c2ccc(S(N)(=O)=O)cc2)n(-c2ccc(Cl)cc2)n1 | – | – | 20 | 3.8 | – | – | 20 | – | – | – | – | – | 16 | – | 18 | –
CCC(=O)c1cc(-c2ccc(Cl)cc2)n(-c2ccc(S(N)(=O)=O)cc2)c1C | – | – | 10 | 4.7 | – | – | – | – | – | – | – | – | 26 | – | 3 | 9
